KCNQ1 pot: potentiators or activators of KCNQ1 channel, primary screen, cell-based, thallium flux, high-throughput | 310,000 compounds, 0.35% hits | CHO-K1 KCNQ1, thallium flux FluxOR fluorescence; hits give high values | B-score at 10 µM | Potassium voltage-gated channel subfamily KQT member 1 (Homo sapiens), P51787;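 active = fluorescence ratio B-score, a plate-corrected score, at least three library SD, with initial intensity B-score within 5 SD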
Target sequence (P51787 whole entry, looked up): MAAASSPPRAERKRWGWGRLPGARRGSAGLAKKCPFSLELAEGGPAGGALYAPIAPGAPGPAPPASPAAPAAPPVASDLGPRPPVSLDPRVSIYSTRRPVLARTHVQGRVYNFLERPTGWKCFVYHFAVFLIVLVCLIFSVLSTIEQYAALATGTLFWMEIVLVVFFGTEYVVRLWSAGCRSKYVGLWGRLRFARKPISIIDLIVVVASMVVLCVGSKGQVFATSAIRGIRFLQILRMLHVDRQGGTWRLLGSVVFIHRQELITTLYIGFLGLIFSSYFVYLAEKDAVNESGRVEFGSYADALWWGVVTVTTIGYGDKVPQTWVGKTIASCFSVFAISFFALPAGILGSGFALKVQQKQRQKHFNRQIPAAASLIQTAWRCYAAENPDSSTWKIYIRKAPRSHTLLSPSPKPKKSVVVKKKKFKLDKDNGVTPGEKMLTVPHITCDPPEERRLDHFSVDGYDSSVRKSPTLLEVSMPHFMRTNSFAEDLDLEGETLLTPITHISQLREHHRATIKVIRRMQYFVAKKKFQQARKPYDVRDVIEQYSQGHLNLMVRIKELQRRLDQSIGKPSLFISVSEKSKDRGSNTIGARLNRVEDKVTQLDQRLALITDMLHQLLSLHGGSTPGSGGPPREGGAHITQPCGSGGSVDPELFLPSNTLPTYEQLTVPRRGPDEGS
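System: CHO-K1 cells stably expressing KCNQ1 / Medium: assay buffer for compound exposure, DMSO matched across wells / Reagent: thallium- and potassium-containing depolarizing buffer / Compound: one concentration, matched DMSO / Incubation: 20 min compound pretreatment at room temperature / Measured by: kinetic FluxOR fluorescence, 10 s baseline plus 110 s post-stimulus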
KCNK3 inh: human KCNK3 channel inhibitors, primary screen, CHO cells, FluxOR thallium flux, B-score | FluxOR fluorescence; hits give low values | B-score at 10 µM | 340,000 compounds, 0.84% hits;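 active = B-score under library mean minus 4 SD, starting fluorescence ratio at most library mean plus 5 SD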;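 note: more negative B-score means stronger inhibition of thallium flux through KCNK3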
hERG rescue: hERG rescue from dofetilide block, primary screen, cell-based, CHO-hERG, FluxOR thallium flux, dofetilide IC70 | dofetilide IC70 present | activation (rescue from dofetilide block), less the hit threshold, % at 10 µM | 310,000 compounds, 0.51% hits;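 active = activation above the mean of controls blocked by dofetilide plus 5 SD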;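 note: thallium influx through hERG after potassium depolarization seen as dye fluorescence rise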
KCNQ1 block: inhibitors of human KCNQ1 channel, primary screen, cell-based, thallium flux, high-throughput | Potassium voltage-gated channel subfamily KQT member 1 (Homo sapiens), P51787 | CHO-K1 KCNQ1, FluxOR thallium flux fluorescence; hits give high values | B-score at 10 µM | 310,000 compounds, 1.3% hits | AID 2642, 2010;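 active = compounds whose thallium flux B-score, printed positive for inhibition, exceeds three library SD while starting fluorescence stays within three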;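 note: channel opened by potassium depolarization with thallium stimulus after 20 min compound exposure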
Kir21 block: inhibitors of mouse Kir2.1 inward-rectifier potassium channel | 310,000 compounds, 0.85% hits | AID 1672, 2009 | B-score at 10 µM | HEK293-Kir2.1, FluxOR thallium flux fluorescence; hits give low values | Inward rectifier potassium channel 2 (Mus musculus), P35561;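 active = fluorescence ratio B-score at or below minus 3 SD of library scores, with starting-brightness B-score within 2 SD, cut at about -4.2 in these data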;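 note: channel flux triggered by added potassium and thallium sulfate stimulus; B-score of peak minus minimum fluorescence over baseline after thallium stimulus; more negative B-score means stronger Kir2.1 block with less thallium influx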
KCNK9 inh: KCNK9 potassium channel inhibitors, primary screen, HEK293 cells, thallium flux. Potassium channel subfamily K member 9 (Homo sapiens), Q9NPC2. FluxOR thallium flux fluorescence; hits give low values. B-score at 10 µM. 310,000 compounds, 1.2% hits;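 active = ratio B-score over 3 SD below the library mean, with starting fluorescence within 5 SD of its mean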;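 note: negative B-score means less thallium flux so channel inhibition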
KCNK9 block conf: KCNK9 potassium channel inhibitors, confirmation, HEK293 cells, thallium flux, duplicate; AID 492992, 2010; shares compounds with KCNK9 inh; 4,900 compounds, 43% hits; FluxOR thallium flux fluorescence; inhibition, % at 10 µM;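 active = thallium signal inhibited by more than 5 SD of the compound-free buffer control wells, on both duplicate plates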;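 note: 0% = assay buffer control wells without compound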
Kir21 sel: mouse Kir2.1 channel inhibition, confirmation, selectivity assay for KCNK9 modulator project, cell-based, HEK293, thallium flux; shares compounds with KCNK9 inh; Kir2.1 cells, FluxOR thallium flux fluorescence; inhibition, % at 10 µM; 4,900 compounds, 4% hits;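 active = thallium signal drop more than 5 SD beyond the mean of the no-compound control wells, seen in both duplicate plates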;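 note: signal is fluorescence rise after thallium addition divided by baseline fluorescence; plate controls were assay buffer only for no effect and full block by chlorpromazine control for full effect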
KCNK9 uninduced: thallium flux in non-induced HEK293 cells, confirmation, counter-screen for KCNK9 inhibitor project, cell-based, second counter screen, non-induced KCNK9-HEK293 | inhibition, % at 10 µM | shares compounds with KCNK9 inh | AID 492997, 2010 | FluxOR thallium flux | 4,900 compounds, 40% hits;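 active = thallium signal drop beyond 5 SD of the untreated control mean, on both duplicate plates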;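 note: plate controls were buffer only IC0 wells for no effect and SID17386958 at its maximal inhibitory level for full effect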
Active calls of the source: *; i = inactive; · = no result shown. An excerpt weighted towards active compounds, which were near 3.8% of everything screened.

SMILES	KCNQ1 pot	KCNK3 inh	hERG rescue	KCNQ1 block	Kir21 block	KCNK9 inh	KCNK9 block conf	Kir21 sel	KCNK9 uninduced
O=C(O)CCCCCN1C(=O)/C(=C/c2cn(-c3ccccc3)nc2-c2cccs2)SC1=S	·	i	·	·	·	·	·	·	·
COc1ccc(Br)c(C(=O)NCC2CCCCC2)c1	i	i	-10	i	-0.27	i	·	·	·
Cc1ccc(Cn2cc(SCC(=O)Nc3nccs3)c3ccccc32)cc1	i	i	-1	i	0.93	i	i	i	i
COc1cc(C)ccc1OCCOCCOc1c(C)cc(C)cc1Br	i	i	-11	i	0.01	i	i	i	i
Cn1cc([N+](=O)[O-])c(C(=O)Nc2cc(Oc3ccccc3)cc([N+](=O)[O-])c2)n1	i	i	-3	i	0.43	i	·	·	·
CN(C)c1nc(SCc2ccc(Cl)cc2)nc2c1CCCC2	i	i	-10	i	1.8	-9.9*	34%*	i	56%*
CCOC(=O)[C@@H]1[C@H]2COc3ccc(Br)cc3[C@@H]2N2C(=O)N(c3cccc(F)c3)C(=O)[C@@]12C	i	i	-4	i	-0.16	-10*	64%*	i	26%*
Cc1cccc(N2CCN(C(=O)c3cn4ccccc4n3)CC2C)c1 (stereo not given)	i	i	1	i	0.78	i	·	·	·
C/C(CC(=O)Nc1ccc(Cl)c(C(F)(F)F)c1)=N\NC(N)=S	i	i	-15	7*	0.58	i	i	i	i
O=C(NCc1ccco1)C1CCN(c2ccc(S(=O)(=O)N3CCOCC3)cc2[N+](=O)[O-])CC1	i	i	-5	i	0.06	-9.3*	i	i	i
CCOC(=O)C1C(=O)NC(c2ccccc2)=NC1c1ccc(OC)cc1 (stereo not given)	i	i	-7	i	2.3	i	·	·	·
CC1CCc2nc3ccccc3c(C(=O)OCC(=O)N3CCc4ccccc43)c2C1 (stereo not given)	i	i	-3	i	0	i	·	·	·
COC(=O)C1=C(C)Nc2c(c(=O)n(C)c(=O)n2C)C1c1cccs1 (stereo not given)	i	i	-3	i	-1.4	i	·	·	·
CC1CC(C)CN(C(=O)c2ccc3c(c2)N(Cc2ccccc2)CCS3)C1 (stereo not given)	i	-12*	-7	i	-1.5	-8.2*	51%*	i	34%*
CCOC(=O)c1cc(-c2ccc(/C=C3/C(=O)N(c4ccc(C(=O)O)cc4)N=C3C)o2)ccc1Cl	i	i	-15	i	1.7	i	i	i	i
COc1ccc(CC(C)N2CCN(c3cccc(C(F)(F)F)c3)CC2)cc1OC (stereo not given)	i	i	-5	i	0.31	i	i	i	i
Cc1cccc(C(=O)Nc2sc(C(=O)N3CCCC3)c(C)c2C#N)c1	i	i	-7	i	0.94	i	·	·	·
O=C(O)CCSCC(=O)Nc1c(C(=O)C2CC2)oc2ccccc12	i	i	-8	i	-0.62	i	·	·	·
COc1cc(C(CCN2CCN(c3ccccc3)CC2)c2c(OC)cc(OC)c3c(C)cc(=O)oc23)cc(OC)c1OC (stereo not given)	i	i	-14	i	-0.05	i	i	i	i
CC(OC(=O)C1=COCCO1)C(=O)Nc1ncc(Cl)cc1Cl (stereo not given)	·	i	·	·	·	·	·	·	·
O=C(CCSc1ccccc1)Nc1nccs1	i	i	-5	i	1.2	i	·	·	·
Cc1ccc(CN(C)C(=O)CCc2nc3sc4c(c3c(=O)[nH]2)CCCC4)o1	i	i	-3	i	1.2	i	·	·	·
c1ccc(SCCN2CCN(c3ccccc3)CC2)cc1	i	i	-8	i	0.53	i	i	i	i
CCn1c(=O)n(CCOC)c(=O)c2c3c(sc21)CCCC3	i	i	-13	i	-1.1	i	·	·	·
CCc1c(C2(O)CCCCC2)[nH]c2cc(C(F)(F)F)ccc12	i	i	-11	i	1.3	i	·	·	·
SMILES	KCNQ1 pot	KCNK3 inh	hERG rescue	KCNQ1 block	Kir21 block	KCNK9 inh	KCNK9 block conf	Kir21 sel	KCNK9 uninduced
Cc1cccc(N2CCN(C(=O)c3ccc4nc(-c5ccco5)c(-c5ccco5)nc4c3)CC2C)c1 (stereo not given)	i	i	-20	i	0.21	-8.8*	45%*	i	i
CCn1c(=O)c(CCC(=O)N2CCOCC2)c(C)c2c(C)nn(-c3ccccc3)c21	i	i	-10	i	-0.84	i	i	i	i
COc1cccc(NC(=O)c2cnc(SC)nc2)c1	i	i	-1	i	-1.8	i	·	·	·
CC(Oc1ccc(Cl)cc1Cl)C(=O)Nc1ccc(S(=O)(=O)Nc2cnc3ccccc3n2)cc1 (stereo not given)	i	·	-7	i	-0.17	i	i	i	i
CSCCC(NC(=O)c1ccccc1)C(=O)NCCc1ccc2c(c1)OCCO2 (stereo not given)	·	i	·	·	·	·	·	·	·
Cc1ccc(Cl)cc1N(CC(=O)Nc1cccc(N(C)S(C)(=O)=O)c1)S(C)(=O)=O	i	i	-18	i	-1.6	i	·	·	·
CCC1CCCCN1C(=O)CSc1nc2ccsc2c(=O)n1Cc1ccccc1 (stereo not given)	i	i	-23	i	-0.67	i	i	i	i
CCOC(=O)c1nc(Nc2ccc(N3CCC(C)CC3)cc2)c2ccccc2n1	i	i	-23	i	1.6	i	·	·	·
CC(NC(=O)c1cnccn1)c1ccc(S(N)(=O)=O)cc1 (stereo not given)	i	i	-8	i	-1.4	i	·	·	·
CNc1nc(-c2ccccc2)[n+](-c2ccc(C)cc2)s1	i	i	-7	i	-3.8	i	·	·	·
